Source: PubChem BioAssay
Rtt109 Vps75: C. albicans Rtt109 histone acetyltransferase inhibition; purified Rtt109/Vps75, ThioGlo CoA-SH fluorescence, 4 h; inhibition, % at 34.9 µM; Q5AAJ8; 330,000 compounds, 0.16% hits;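 active = inhibition of at least 50% in every replicate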
Target sequence (Q5AAJ8 whole entry, looked up): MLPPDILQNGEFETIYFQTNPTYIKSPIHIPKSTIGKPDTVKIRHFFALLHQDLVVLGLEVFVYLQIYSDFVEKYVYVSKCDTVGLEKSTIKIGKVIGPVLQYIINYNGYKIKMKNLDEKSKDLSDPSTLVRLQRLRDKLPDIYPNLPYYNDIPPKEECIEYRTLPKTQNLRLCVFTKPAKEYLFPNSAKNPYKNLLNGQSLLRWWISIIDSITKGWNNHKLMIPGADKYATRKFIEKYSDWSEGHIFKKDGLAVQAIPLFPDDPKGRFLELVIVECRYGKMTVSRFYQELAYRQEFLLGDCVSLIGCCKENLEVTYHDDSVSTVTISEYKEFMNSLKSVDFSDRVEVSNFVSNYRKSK
SKKanGAS inh: inhibitors of SKKanGAS S. pyogenes growth in kanamycin (SK-promoter or general growth effect); BacTiter-Glo, 6 h; inhibition, % at 7.5 µM; 300,000 compounds, 1.3% hits; AID 1662;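 active = mean replicate score, as percent of positive control median, at least 50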;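 also: strain carries kanamycin resistance gene driven by streptokinase promoter and grows in 40 µg/ml kanamycin; loss of luminescence reflects streptokinase promoter inhibition or plain growth inhibition; 0% = median of DMSO wells and 100% = positive control at its reference dose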
FN deposit inh: fibronectin deposition inhibition. AH1F fibroblasts, Alexa488-fibronectin deposition fluorescence, overnight. inhibition, % at 12.6 µM. 350,000 compounds, 0.086% hits. AID 743247;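 active = mean inhibition across replicates of 30% or more, regardless of how many single replicates reach that level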;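 also: positive control wells lacked labelled fibronectin entirely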
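Assay system: AH1F fibroblasts / Quantity: 10000 cells per well / Medium: DMEM plus 2% serum, read in PBS / Reagent: labelled fibronectin 24 nM / Dosing: single dose, pinned / Times: 1 h cell attachment, overnight exposure to compound and label / Signal: fluorescence, ex 485 nm, em 525 nm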
PglD inh: PglD (C. jejuni) enzyme inhibition; purified PglD enzyme, DTNB colorimetric CoA detection; inhibition, % at 12.5 µM; 360,000 compounds, 0.098% hits; AID 602405; in the data active = inhibition above about 16%, passing the limit was not always enough
PfHsp90 yeast 2: inhibits growth of yeast expressing Plasmodium falciparum Hsp90. S. cerevisiae expressing PfHsp90, BacTiter-Glo ATP, 48 h; yeast lacking PDR1 and PDR3 efflux regulators. inhibition, % at 9.4 µM. 310,000 compounds, 0.32% hits. AID 504621;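 active = every replicate shows inhibition above about 80%, whatever the replicate mean, limit read from the data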;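 also: 0% = DMSO neutral controls and 100% = 20 µM radicicol positive controls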
CSC inhib: blocks cancer stem cells | 300,000 compounds, 1.1% hits | cancer stem cell-like cells viability, luminescence | AID 2717 | inhibition, % at 7.5 µM; in the data active = inhibition above about 75%; tested in HMLE shEcad cells
PglD confirm: blocks Campylobacter jejuni PglD acetyltransferase activity. Purified C. jejuni PglD, DTNB absorbance 412 nm. 320 tested, under 10 active. shares compounds with PglD inh. AID 743156. inhibition, % at 20 µM;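 active = mean inhibition across replicates of at least 20% with every single replicate also at 20% or more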;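 also: initial rate of CoA release by acetyl transfer from AcCoA to the UDP-4-amino sugar; 0% = median of neutral control wells and 100% = median of positive control wells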
Numbers without * were called inactive. Compounds with a hit are over-represented: about 1.7% of the library has one in this group of screens.

How did CCOC(=O)c1c(-c2ccccc2)oc2cc(CN(C)C)c(O)c(CN(C)C)c12 do in these assays?
Rtt109 Vps75: 12; SKKanGAS inh: -2; PglD inh: -6; PfHsp90 yeast 2: -23; CSC inhib: 94*

What do the screens show for `COc1ccc(-c2ccc3oc(-c4ccc(OC)cc4)c(C#CCO)c3c2)cc1`?
Rtt109 Vps75: -22; SKKanGAS inh: inconclusive; FN deposit inh: -11; PglD inh: -4; PfHsp90 yeast 2: 3; CSC inhib: 10

What do the screens show for `O=C(Nc1nc(-c2ccccn2)cs1)C12CC3CC(CC(O)(C3)C1)C2`?
Rtt109 Vps75: -2; SKKanGAS inh: inconclusive; FN deposit inh: -14; PfHsp90 yeast 2: -43; CSC inhib: -2

Results for NC(=O)CC(NC(=O)c1ccc(Cl)cc1)C(=O)NCCc1ccc(S(N)(=O)=O)cc1 (stereo not drawn) ?
Rtt109 Vps75: -10; SKKanGAS inh: -2; FN deposit inh: -10; PglD inh: 23*; PfHsp90 yeast 2: 12; CSC inhib: -22; PglD confirm: 0

How did Cc1c(C(=O)O)oc2c3c(ccc12)OCCO3 do in these assays?
Rtt109 Vps75: 1; SKKanGAS inh: -14; PglD inh: 24*; CSC inhib: -7; PglD confirm: -2

What do the screens show for `CCOc1ccc(NS(=O)(=O)c2ccc(NC(=S)NC(=O)CC(C)C)cc2)cc1`?
Rtt109 Vps75: 21; SKKanGAS inh: 5; PfHsp90 yeast 2: -4; CSC inhib: 20

What do the screens show for `O=C(NCCC1=CCCCC1)c1cnsn1`?
Rtt109 Vps75: 3; SKKanGAS inh: -1; PglD inh: 42*; PfHsp90 yeast 2: -18; CSC inhib: -14; PglD confirm: -1

Results for COc1cc(C(=O)O/N=C2/C=C(C)C(=O)C=C2C)cc(OC)c1OC ?
Rtt109 Vps75: 0; FN deposit inh: -2; PfHsp90 yeast 2: 16; CSC inhib: 2

Results for COC(=O)c1cc(-c2ccc(OC)c(OC)c2)c2c(=O)[nH]c(=O)n(C)c2n1 ?
Rtt109 Vps75: 1; SKKanGAS inh: 37; FN deposit inh: 4; PglD inh: -4; PfHsp90 yeast 2: -32; CSC inhib: 0

How did COc1cc2cc(CCCOC(=O)c3ccc(C(F)(F)F)cc3)oc(=O)c2cc1OC do in these assays?
Rtt109 Vps75: 0; FN deposit inh: -5; PglD inh: 35*; PfHsp90 yeast 2: -31; CSC inhib: -24; PglD confirm: 6

Results for C[C@@H]1CN([C@@H](C)CO)C(=O)c2cccc(NC(=O)CCCCCC(=O)Nc3ccccc3N)c2O[C@H]1CN(C)S(=O)(=O)c1ccc(Cl)cc1 ?
FN deposit inh: -14

How did CC1=CC(=O)C=C(C)C1=NOC(=O)/C=C\c1ccccc1 do in these assays?
Rtt109 Vps75: 2; SKKanGAS inh: -10; FN deposit inh: -10; PfHsp90 yeast 2: 4; CSC inhib: 2

Results for Cc1cccc(C(=O)NCCNC(=O)c2ccco2)c1 ?
Rtt109 Vps75: -4; SKKanGAS inh: 4; FN deposit inh: -2; PglD inh: 20*; PfHsp90 yeast 2: -6; PglD confirm: 10
